Screens deposited in PubChem by NMMLSC.
This is a sample that favours compounds with a hit; in the whole collection about 2.3% have one here.
MEKK2 mut-MEK5 – signal of MEK5 binding to mutant human MEKK2 PB1 domain | bead flow cytometry, Alexa488-MEK5 binding to MEKK2 mutant | percent response, % at 10 µM | 290,000 tested, 0.35% active | AID 1530; in the data active = percent response above about 24%, passing the limit was not always enough
MEKK2wt PB1 HTS – raises or lowers MEK5 binding to wildtype human MEKK2 PB1 domain; Q9Y2U5; 290,000 tested, 1.1% active; binding response (% of control), % at 10 µM; bead flow cytometry, Alexa488-MEK5 binding to MEKK2 WT; actives lie on both sides; in the data active = binding response below about 67% or above about 130%
MEKK3 PB1 HTS – raises or lowers MEK5 binding to the human MEKK3 PB1 domain | Q99759 | bead-based flow cytometry, Alexa488-MEK5 binding to MEKK3; actives lie on both sides; 0 = blocked by unlabeled MEK5, 100 = vehicle | 290,000 tested, 1.4% active | binding response (% of control), % at 10 µM | AID 1529;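 active = binding response more than 3 SD above or below the average of its plate-row segment, actives on both sides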;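 also: Alexa488 bead fluorescence after subtracting the streptavidin-only scavenger bead signal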
Target sequence (Q99759 whole entry, looked up, the tested form may be a part): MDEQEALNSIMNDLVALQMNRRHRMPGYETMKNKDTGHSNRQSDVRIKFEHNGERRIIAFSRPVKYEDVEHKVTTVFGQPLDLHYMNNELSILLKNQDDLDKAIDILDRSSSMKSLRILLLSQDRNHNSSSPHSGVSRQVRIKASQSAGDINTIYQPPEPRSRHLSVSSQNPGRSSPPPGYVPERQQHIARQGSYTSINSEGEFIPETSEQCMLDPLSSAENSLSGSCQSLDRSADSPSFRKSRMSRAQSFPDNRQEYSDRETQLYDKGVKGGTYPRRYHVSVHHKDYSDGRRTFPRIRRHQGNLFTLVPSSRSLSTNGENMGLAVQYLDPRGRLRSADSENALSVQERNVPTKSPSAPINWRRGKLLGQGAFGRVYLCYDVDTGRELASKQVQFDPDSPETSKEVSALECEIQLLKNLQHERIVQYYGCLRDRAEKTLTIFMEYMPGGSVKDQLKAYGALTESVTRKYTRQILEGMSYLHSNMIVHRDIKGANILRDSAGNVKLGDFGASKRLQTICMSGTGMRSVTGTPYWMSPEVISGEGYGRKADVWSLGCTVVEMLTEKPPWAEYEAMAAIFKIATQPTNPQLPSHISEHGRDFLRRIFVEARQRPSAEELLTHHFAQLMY
Arrestin-AP2 inh – inhibitors of human beta-arrestin and AP2 interaction; FITC-arrestin peptide / GST-AP2 beads, flow cytometry; AP2 beta2 appendage carries R879A mutation; 340,000 tested, 0.31% active; inhibition, % at 10 µM;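 active = inhibition above a set limit, near 3 SD of compounds lacking own fluorescence, cut at about 54% in these data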;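 also: plate controls were DMSO wells for no effect and 5 µM unlabelled arrestin peptide for full effect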
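Assay system: GST-AP2 R879A bound to glutathione beads, E. coli-expressed; Medium: PBS with 0.05% Tween 20 and 0.1% BSA; Also added: fluorescein-tagged arrestin peptide at 50 nM final; Timing: 12 min plus 1 h, RT; Measured by: flow cytometry, FL1 (488/535 nm); Evaluation: percent drop in bead-associated FITC signal.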
Numbers without * were called inactive; x = no result shown; + = active, no number; [ ] = remark or other dose.

SMILES	MEKK2 mut-MEK5	MEKK2wt PB1 HTS	MEKK3 PB1 HTS	Arrestin-AP2 inh
ONC(=Nc1ccccc1Cl)c1c(F)cccc1F	x	x	x	30
COc1ccc(OCC(O)Cn2c(=N)n(Cc3ccccc3)c3ccccc32)cc1 (stereo not given)	5	122	95	-2
CCCN(CC(=O)Nc1ccccc1C)C(=O)c1ccc(N2CCCC(C)C2)c([N+](=O)[O-])c1 (stereo not given)	x	x	x	8
COc1ccc(NS(=O)(=O)c2cc(C(=O)N3CCC3)ccc2C)cc1	x	x	x	-11
CCOc1ccc2nc(N3CCCC(C(=O)NCCCN4CC(C)CC(C)C4)C3)sc2c1 (stereo not given)	16	142*	107	-2
Cc1[nH]c2ccc(C(=O)NCCN3CCCCCC3)cc2c1C	20	135*	102	-22
COc1cc(OC)cc(C(=O)Nc2nc(-c3ccccc3)c(-c3ccccc3)o2)c1	2	108	154*	2
O=C(OCc1ccccc1F)c1cnc(Cl)c(Cl)c1	-26	-10*[inhibitor]	0.0*[inhibitor]	-4
CSCCC(NC(=O)c1ccccc1Br)C(=O)Nc1ccc(C)cc1 (stereo not given)	15	111	106	1
Cc1ccc(S(=O)(=O)c2nnn3c2nc(NC2CCN(Cc4ccccc4)CC2)c2ccccc23)cc1C	30*	176*	111	0
COC(=O)c1ccc2c(=O)n(CCCCCC(=O)NCc3ccccc3)c(=O)[nH]c2c1	1	91	101	9
O=C(N/N=C/c1ccc(O)cc1)Nc1cccc2nsnc12	-6	95	100	24
O=C(NCCc1ccc(Cl)cc1)C1CCCO1 (stereo not given)	6	111	103	-9
O=C(c1ccco1)N1CCCC(N2CCN(c3ccccc3F)CC2)C1 (stereo not given)	5	108	103	-16
CCOC(=O)c1c(C)[nH]c(C)c1C(=O)COC(=O)/C=C/c1ccco1	x	x	x	30
Fc1cccc(CCN2CCNC[C@@H]2Cc2ccccc2)c1	5	110	102	-2
CC(C(=O)Nc1ccc([N+](=O)[O-])cc1)N1CCN(C/C=C/c2ccccc2)CC1 (stereo not given)	1	106	104	1
COc1cccc(N2CCN(c3ncnc4c3[nH]c3ccc(F)cc34)CC2C)c1 (stereo not given)	21	164*	109	3
CN1c2ccccc2C(O)=C(C(=S)Nc2ccccc2)S1(=O)=O	4	113	118	-8
CCOC(=O)C1C(=O)C(=O)N(C2CCCCC2)C1C(=O)OCC (stereo not given)	x	x	x	13
CN(C)c1ccc(/C=C/c2ccc3ccccc3[n+]2C)cc1	27	2.0*	97	-4
CCOC(=O)c1ccc(NC(=S)NC(=O)c2nn(CC)cc2Br)cc1	4	105	108	-1
O=C(NCCCN1CCN(Cc2ccccc2)CC1)C1CCN(c2nnc(-n3cccc3)s2)CC1	56*	197*	111	7
CN(C)CCCN(C(=O)c1cc(-c2cccs2)nc2ccccc12)c1nc2ccc(F)cc2s1	54*	203*	109	9
Cc1cc(OCCCCNC(C)C)cc(C(C)C)c1	-1	97	104	2
SMILES	MEKK2 mut-MEK5	MEKK2wt PB1 HTS	MEKK3 PB1 HTS	Arrestin-AP2 inh
CCOC(=O)C1=C(C(=O)OCC)N(CC)CCC1=O	x	x	x	9
O=C(N=C1c2ccccc2CN1c1ccccc1)c1cccc([N+](=O)[O-])c1	4	5.0*	95	-4
COc1ccc(CNC(=O)COC(=O)[C@@H]2CCCN2C(=O)c2cccs2)cc1	x	x	x	6
CCN(CC)S(=O)(=O)c1cc(NC(=O)c2n[nH]c(=O)c3ccccc23)ccc1C	4	-3.0*	99	8
COc1ccccc1C(=O)Nc1ccc2c(c1)nc1n2CCN(C2CCCCC2)C1	12	-12*	92	-6
COc1cc(NS(=O)(=O)c2ccc(Br)s2)cc(OC)c1	9	-14*	88	-11
COc1cccc(CCN2CCC(CNS(=O)(=O)c3cc(-c4cc(C)no4)ccc3C)CC2)c1	23	140*	103	-23
N#Cc1ccc(OC(=O)C2CCN(C3=NS(=O)(=O)c4ccccc43)CC2)cc1	x	x	x	-5
CC[n+]1c(/C=C/C=C/N(C(C)=O)c2ccccc2)sc2cc(OC)ccc21	15	11*	89	x
Cc1ccccc1NC(=O)c1cc[n+]([O-])cc1	18	169*	104	17
O=C(COC(=O)/C=C/c1ccc(F)cc1)Nc1ccccc1-c1ccccc1	-2	96	69*[inhibitor]	2
Cc1cc(-n2nc(C)cc2C)nc(NS(=O)(=O)c2ccccc2Cl)n1	34	21*	101	-2
c1coc(C2=NC(c3ccco3)C(c3ccco3)N2)c1 (stereo not given)	x	x	x	21
CN(C)CCCNS(=O)(=O)c1ccc(N2CCC(c3ccc(Cl)cc3)=N2)cc1	22	162*	99	x
Cc1ccc(NC(=S)N(CCC(C)C)C(C)c2ccncc2)c(Cl)c1 (stereo not given)	2	105	107	-2
CC(=O)/C(N)=N/Nc1cccc(Cl)c1	9	16*	96	13
CCC1CCCCN1CCCNC(=O)c1ccc2c(c1)N(Cc1ccc(F)cc1)C(=O)c1ccccc1S2=O (stereo not given)	10	147*	107	-9
O=C(Nc1ccccc1C(=O)O)c1ccc(NC(=O)C2CC2)cc1	-1	1.0*[inhibitor]	96	40
O=C(NCCO)/C(=C\c1cccs1)NC(=O)c1cccs1	0	104	106	-2
COc1ccc2nc(NC(=O)CCc3cc(OC)c(OC)c(OC)c3)sc2c1	-6	96	97	-15
CCN(CC)CCN(C(=O)c1ccc2c(c1)CCCC2)c1nc2ccc(C)cc2s1	31*	148*	108	-11
CCC1=Nc2cc(C(=O)NCCN3CCCC3)ccc2Sc2ccccc21	16	135*	101	-6
Cc1cc(=O)oc2cc(OCC(=O)NC3CC(C)(C)NC(C)(C)C3)ccc12	-12	74	78*[inhibitor]	-1
CSCCC(NC(=O)c1cccc(S(=O)(=O)N2CCOCC2)c1)C(=O)Nc1ccc(F)cc1 (stereo not given)	1	100	97	0
COc1ccc(C(=O)Nc2cccc(-c3cc4ccccc4oc3=O)c2)cc1[N+](=O)[O-]	17	103	100	26
COc1cc(O)c(CCO)c2c1C(=O)C[C@@H](C)O2	-16	-9.0*	87	2
CN(C)CCCNC(=O)/C(=C\c1ccc(-c2cccc([N+](=O)[O-])c2)o1)NC(=O)c1ccccc1	6	101	109	6
